Results as given in article PMC7913687 (Nucleic Acids Research, 2021).

Columns and labels:
[1] = system: t^6A formation by TsaC, TsaB, TsaD and TsaE; assay: In vitro HPLC assay for t^6A formation, overall; format: biochemical, Escherichia coli; settings: for Km: read-out: Km, overall reaction, apparent, amino acid as variable substrate; for k cat, overall reaction: named ligand as variable substrate
[2] = target: overall reaction (TsaC, TsaB, TsaD and TsaE) (Escherichia coli, UniProt P05852+P45748); assay: Inhibition of t6A formation in the full TsaBCDE reaction; format: biochemical; settings: read-out: IC50 (μM) Overall reaction
Method in brief: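 Full reaction: 50 mM MOPS pH 7.5, 20 mM NaHCO3, 25 mM KCl, 1 mM ATP, L-Thr (0.6 mM per footnote; 1 mM in text), 10 μM unmodified E. coli tRNALys, 1 μM each TsaB/C/D/E. Variable test compound; ATP-started; 23 °C, 5 min; EDTA quench, G-50 desalting, nuclease P1/alkaline phosphatase digest. Isocratic C18 HPLC quantifies t6A at 260 nm. IC50 from near-initial rates.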

EcTsaBDE = EcTsaBDE (Escherichia coli, UniProt P05852); assay: Isolated second step of t^6A formation; format: biochemical
TsaC = target: T1, TsaC (Escherichia coli, UniProt P45748); assay: TsaC reaction; format: biochemical; settings: named ligand as variable substrate
T1 sequence (P45748 1-190): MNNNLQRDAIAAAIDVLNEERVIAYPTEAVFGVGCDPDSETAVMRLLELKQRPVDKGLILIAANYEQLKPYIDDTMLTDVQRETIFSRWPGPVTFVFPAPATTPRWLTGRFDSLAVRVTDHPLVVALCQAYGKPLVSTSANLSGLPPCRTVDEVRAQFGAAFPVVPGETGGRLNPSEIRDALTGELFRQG
Method in brief: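 Enzyme, with the other components and any inhibitor, preincubated 2 min at 23°C, then started with ATP. After 1 min at 23°C, injected directly onto C18 HPLC (isocratic 50 mM potassium phosphate pH 6, 1% acetonitrile). TC-AMP read by UV at 260 nm. […], measured near initial rates.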

EcTsaBDE complex = settings: read-out: Km for TsaE-catalyzed ATPase activity; cited from earlier work
[3] = system: aspartate and ornithine transcarbamoylases; settings: cited from earlier work
C[C@@H](O)[C@H](N)C(=O)O = assay: purified protein, by the assay type; settings: pH 6.0; 23.0 °C
[4] = system: Nc1ncnc2c1ncn2[C@@H]1O[C@H](COP(=O)(O)OP(=O)(O)OP(=O)(O)O)[C@@H](O)[C@H]1O; assay: purified protein, by the assay type; settings: pH 6.0; 23.0 °C
[5] = target: Escherichia coli TsaBD heterodimer, preformed from fluorescently labelled His6-TsaD and unlabelled TsaB (Escherichia coli) (UniProt P05852); assay: MST
Sequence of Escherichia coli TsaBD heterodimer, preformed from fluorescently labelled His6-TsaD and unlabelled TsaB (Escherichia coli) (P05852 whole entry, chain 1 of 2): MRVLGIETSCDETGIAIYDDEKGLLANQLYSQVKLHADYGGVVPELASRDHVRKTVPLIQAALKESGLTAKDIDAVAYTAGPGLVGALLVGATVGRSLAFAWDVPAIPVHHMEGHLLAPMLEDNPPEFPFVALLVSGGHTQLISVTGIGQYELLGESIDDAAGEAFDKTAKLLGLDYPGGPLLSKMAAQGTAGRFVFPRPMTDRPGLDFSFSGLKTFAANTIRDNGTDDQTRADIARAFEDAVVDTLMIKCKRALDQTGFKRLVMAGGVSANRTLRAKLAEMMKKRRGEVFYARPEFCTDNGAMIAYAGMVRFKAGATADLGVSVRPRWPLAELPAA
Sequence of Escherichia coli TsaBD heterodimer, preformed from fluorescently labelled His6-TsaD and unlabelled TsaB (Escherichia coli) (P76256 whole entry, chain 2 of 2, further chain): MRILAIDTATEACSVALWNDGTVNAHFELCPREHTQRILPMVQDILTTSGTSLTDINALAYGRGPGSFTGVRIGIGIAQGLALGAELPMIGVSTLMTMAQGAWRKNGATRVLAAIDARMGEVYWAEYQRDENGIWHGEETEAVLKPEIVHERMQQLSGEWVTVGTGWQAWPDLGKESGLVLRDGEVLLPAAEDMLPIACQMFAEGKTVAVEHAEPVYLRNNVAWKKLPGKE

Sequence of overall reaction (TsaC, TsaB, TsaD and TsaE) (P76256 whole entry, one chain of several): as the sequence (P76256 whole entry, chain 2 of 2, further chain) above
Sequence of overall reaction (TsaC, TsaB, TsaD and TsaE) (P05852 whole entry, one chain of several): as the sequence (P05852 whole entry, chain 1 of 2) above
Sequence of EcTsaBDE (P05852 whole entry): as the sequence (P05852 whole entry, chain 1 of 2) above
Sequence of EcTsaBDE (P76256 whole entry partner): as the sequence (P76256 whole entry, chain 2 of 2, further chain) above

CCC(O)[C@H](N)C(=O)O (mixture of isomers) [hNV, (±)-3-hydroxynorvaline]
Km [1]: 500 µM

Nc1ncnc2c1ncn2[C@@H]1O[C@H](COP(=O)(O)OP(=O)(O)O)[C@@H](O)[C@H]1O [5′-ADP, adenosine 5'-diphosphate]
IC50 [2]: 160 ± 20 µM

Nc1ncnc2c1ncn2[C@@H]1O[C@H](COP(=O)(O)O)[C@@H](O)[C@H]1O [5′-AMP, adenosine 5'-monophosphate]
IC50 [2]: 113 ± 10 µM

Nc1ncnc2c1ncn2[C@@H]1O[C@H](COP(=O)(O)OP(=O)(O)OP(=O)(O)O)[C@@H](O)[C@H]1O [ATP]
reduction in the Vmax (substrate inhibition) ([1]; at 5 mM ATP): 50%
reduction in the Vmax (substrate inhibition) ([1]; at 10 mM ATP): 90%
Kis (substrate inhibition), overall reaction ([1]; calculated for observed substrate inhibition, fit to Equation 3): 2200 µM
k cat, overall reaction [1]: 0.00667 ± 0.0067 s⁻¹
fold lower turnover of t^6A formation than ATPase activity (EcTsaBDE): ~80 fold
fold lower Km for t^6A second step than Km for ATPase activity (EcTsaBDE; 14 μM vs 0.64 mM): 40 fold
Kis, second step with TC-AMP as substrate (EcTsaBDE; TC-AMP 10 μM, fit to Equation 3): 1.8 mM
Kis (substrate inhibition), TsaBDE reaction (EcTsaBDE; TC-AMP 10 μM, calculated for observed substrate inhibition): 1800 µM
k cat, TsaBDE reaction (EcTsaBDE; named ligand as variable substrate): 0.002 ± 0.0017 s⁻¹
K m, TsaC reaction (TsaC): 130 ± 10 µM
k cat, TsaC reaction (TsaC): 0.132 ± 0.0033 s⁻¹
Km (EcTsaBDE complex): 640 µM

NC(=O)OP(=O)(O)O [CP, carbamoyl phosphate]
Km [3]: 4 to 10 µM

C[C@@H](O)[C@H](N)C(=O)O [L-Thr, L-threonine]
k cat, overall reaction [1]: 0.007 ± 0.00033 s⁻¹
Km [1]: 590 ± 90 µM
K m, TsaC reaction (TsaC): 1770 ± 260 µM
k cat, TsaC reaction (TsaC): 0.15 ± 0.0067 s⁻¹

Nc1ncnc2c1ncn2[C@@H]1O[C@H](COP(=O)(O)OC(=O)N[C@@H](CO)C(=O)O)[C@@H](O)[C@H]1O [SC-AMP, serine analog of TC-AMP (L-serylcarbamoyl-adenylate)]
IC50 [2]: 9.3 ± 1.2 µM

EcTsaC (Escherichia coli K-12)
Km (C[C@@H](O)[C@H](N)C(=O)O): 1770 ± 260 µM
kcat (C[C@@H](O)[C@H](N)C(=O)O): 0.15 ± 0.00667 s⁻¹
Km [4]: 130 ± 10 µM
kcat [4]: 0.132 ± 0.00333 s⁻¹

Escherichia coli TsaE (from UniProt P0AF67 1-153) (enzyme; other documents disagree on this pair)
Kd [5]: 2.2 µM
